Compound activity as filed in PubChem.
This excerpt belongs to a sample that is enriched for hits.
HUVEC prolif 384 – blocks proliferation of human endothelial cells; viability, % at 10 µM (by protocol); 1.1% of 86,000 active; HUVEC proliferation, CellTiter-Glo luminescence, 72 h; hits give low values;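 active = viability at or below 30%; inactive = viability above 30%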;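 note: 100% = median luminescence of DMSO-only cell control wells on each plate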
H69AR growth 86K – blocks growth of human H69AR lung tumor cells | H69AR lung tumor viability, ATP luminescence, 72 h; hits give low values | viability, % at 10 µM | 6% of 85,000 active;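 active = viability at or below 40%; inactive = viability above 40%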;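 note: multidrug resistant small cell line overexpressing MRP-1 efflux transporter; 100% = mean luminescence of untreated control wells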
Lung fibro prol – blocks proliferation of human lung fibroblasts; AID 719; viability, % at 10 µM; 1.1% of 85,000 active; LL 47 human lung fibroblast viability, ATP luminescence; hits give low values;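 active = viability at or below 50% in the single dose screen; inactive = viability above 50%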;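 note: compound exposure lasted 72 h before the ATP readout; 100% = median luminescence of untreated cell-only wells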
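Material: Human LL 47 lung fibroblast cells | Input: 1,150 cells/well | Buffer or medium: IMEM plus 15% FBS | Compound dosing: 0.1% DMSO in all compound wells | Times: Overnight cell rest, 72 h compound treatment at 37 °C | Signal: CellTiter-Glo luminescence measuring cellular ATP | Measure: % viability versus median cells-only luminescence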
bCat KO growth – beta-catenin-lacking colon tumor cell growth suppression | HCT116 beta-catenin knockout viability, CellTiter-Glo, 60 h; hits give low values | viability, % at 10 µM | 1.5% of 140,000 active | AID 818;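 active = viability at or under a set limit, the compound median less 4 SD, cut at about 6% in these data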;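 note: 0% = Hyamine 1622 control at 20 µM and 100% = untreated cell control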
HCT116 PTEN-null – growth suppressors of cells with PTEN tumor suppressor deletion; HCT116 PTEN-null viability, CellTiter-Glo, 60 h; hits give low values; viability, % at 10 µM; 1.2% of 140,000 active;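 active = viability at or below a set limit, 4 SD under the median of all tested compounds, cut at about 3.7% in these data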;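 note: PTEN knockout HCT116 line with beta catenin targeted HCT116 as companion control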
* hit, by the source's call; x = no result shown.

SMILES | HUVEC prolif 384 | H69AR growth 86K | Lung fibro prol | bCat KO growth | HCT116 PTEN-null
COc1ccc(OC)c(-n2nnnc2SCC(=O)Nc2ccc3c(c2)OCCO3)c1 | 18* | 43 | 82 | 102 | 102
CCOC(=O)c1sc(Nc2nc3ccc(OC)cc3s2)cc1C | x | x | x | 85 | 71
COc1cccc(-c2nc(NC(C)C)c3ccccc3n2)c1O | 62 | 95 | 63 | 21 | 18
O=C(NCc1ccco1)c1cc2n(n1)C(C(F)(F)F)CC(c1ccc(Cl)c(Cl)c1)N2 (stereo not drawn) | 73 | 31* | 95 | 93 | 83
c1ccc2c(-c3nnc(SCc4cn5ccccc5n4)o3)c[nH]c2c1 | 89 | 63 | 119 | 95 | 105
CCCNc1cc(C)c(C#N)c2nc3ccccc3n12 | 91 | 37* | 107 | 88 | 87
Nc1nc(CN2CCC(Cc3ccccc3)CC2)nc(Nc2ccccc2)n1 | 60 | 30* | 67 | 56 | 69
Cc1cccc(N=C2NN=C(c3c(C)[nH]c4ccccc34)CS2)c1 | x | x | x | 2.7* | 4
Cc1nn(-c2ccccc2)c(OC(=O)c2cccs2)c1S(=O)(=O)c1ccccc1 | x | x | x | 105 | 105
CCOC(=O)C1=C(C)NC(SCC(=O)Nc2nc(C)cs2)=C(C#N)C1c1cccs1 (stereo not drawn) | 46 | 37* | 98 | 41 | 19
Cc1nc(S(=O)(=O)N(C)c2ccccc2)c(C#N)c(C)c1Cl | 83 | 4.2* | 39* | 3.3* | 4
Cc1ccc2c(COn3nnc4ccc(S(=O)(=O)N(C)C)cc43)cc(=O)oc2c1C | 83 | 33* | 99 | 96 | 95
O=C(/C=C/c1ccc([N+](=O)[O-])cc1)OCC(=O)N1c2ccccc2Sc2ccccc21 | x | x | x | 68 | 72
COc1ccc2c(c1)-c1c(sn(-c3ccc(OC)c(OC)c3)c1=S)C(C)(C)N2 | x | x | x | 52 | 54
CN1CCN(c2ccc(S(=O)(=O)N3CCCCC3)cc2NC(=O)c2ccc(F)cc2F)CC1 | x | x | x | 69 | 70
Oc1c(Cl)cc(Cl)cc1C(C#Cc1ccccc1)N1CCOCC1 (stereo not drawn) | x | x | x | 11 | 9
COc1cc2c(cc1NC(=O)CSc1nnnn1-c1ccccc1)oc1ccccc12 | 57 | 19* | 76 | 35 | 51
Cc1cc(N2CCN(C(=O)c3ccco3)CC2)n2ncc(-c3ccccc3)c2n1 | 84 | 27* | 94 | 55 | 42
COc1ccc(NC(=O)CSc2nc(C)c3c(c2C#N)CCCC3)cc1 | 102 | 100 | 103 | 80 | 84
CC(=O)/C=C/n1c(=S)oc2ccccc21 | x | x | x | 5.3* | 5
COc1cccc(NC(=O)CN2CCN(c3ccc(F)cc3)CC2)c1 | 109 | 28* | 95 | 100 | 90
CCCCn1c(CCC)nc([N+](=O)[O-])c1Sc1ccc(Cl)cn1 | 77 | 2.4* | 72 | 16 | 14
CCOc1ccc(C(=O)N2CCSC2=S)cc1 | 76 | 98 | 96 | 104 | 101
CC(=O)n1cc(/C=N/NC(=O)c2sc(C)nc2C)c2ccccc21 | 84 | 22* | 89 | 45 | 48
O=C(c1ccccc1)c1nn(-c2ccccc2)c2nnc(Cc3ccccc3)c(=O)n12 | 58 | 32* | 104 | 50 | 56
SMILES | HUVEC prolif 384 | H69AR growth 86K | Lung fibro prol | bCat KO growth | HCT116 PTEN-null
COc1ccc(CC(=O)Nc2cc(C)c3c(=O)oc4ccccc4c3n2)cc1 | 69 | 22* | 64 | x | x
CCOC(=O)c1cn2c3c(c(F)c(F)c(F)c3c1=O)SC(N1CCCC1)=N2 | 75 | 68 | 80 | x | x
CN(C)/C=C1\C(=O)c2ccc(N(C)C)nc2CC1c1ccccc1 (stereo not drawn) | 93 | x | 94 | x | x
CCOC(=O)N1CCC(NC(=O)c2ccc3c(c2)N(Cc2ccc(C)cc2)CCS3)CC1 | 68 | 38* | 75 | 70 | 78
COc1ccc(NCc2ccc([N+](=O)[O-])s2)cc1 | x | x | x | 62 | 68
O=C(Cn1cnc2sc(-c3ccccc3)cc2c1=O)NCc1ccco1 | 54 | 26* | 68 | 49 | 45
Cc1nc([N+](=O)[O-])c(Br)n1CC(=O)c1ccc(Br)cc1 | 33 | -0.4* | 25* | 3.0* | 4
Cc1ccc(-c2cc(-c3ccc(F)cc3)c(C#N)c(N)n2)o1 | x | x | x | 94 | 87
COc1ccc(Cc2nnc(SCC(=O)N3CCc4ccccc4C3)o2)cc1 | 90 | 92 | 102 | 78 | 95
Cc1nc(C)c(-c2nnc(-c3ccc(C(C)(C)C)cc3)o2)cc1C(=O)NN | x | x | x | 89 | 85
COc1ccc(CCN2C(=O)c3cccc4c(C(=O)N5CCCCC5)ccc(c34)C2=O)cc1OC | x | x | x | 77 | 70
O=C(NCC1CCN(c2ccc(S(=O)(=O)N3CCOCC3)cc2)CC1)c1ccc(Cl)cc1 | 88 | 35* | 86 | 62 | 57
Cc1nn2c(N3CCN(C4CCCC4)CC3)cc(C(C)(C)C)nc2c1-c1ccccc1 | 88 | 74 | 99 | 98 | 112
Cc1ccc2[nH]c(C)c(CCNC(=O)c3cc4cc([N+](=O)[O-])ccc4oc3=O)c2c1 | x | x | x | 59 | 57
Cc1nn(Cc2ccc(Cl)c(Cl)c2)c(C)c1NC(=O)c1cc(-c2ccc3c(c2)OCO3)on1 | 12* | 1.4* | 76 | 1.5* | 1.8*
CCSc1nnc(NC(=O)NC(C)(C(F)(F)F)C(F)(F)F)s1 | x | x | x | 86 | 84
N#Cc1nc(-c2cccc3ccccc23)oc1NCCN1CCCCC1 | 5.1* | 13* | 53 | 57 | 47
CCN(C(=O)c1cnc(N2CCN(c3ncccn3)CC2)c2ccccc12)c1cccc(Cl)c1 | 51 | 20* | 76 | 4.0* | 5
Cc1cccn2c(=O)c3cc(C#N)c(=O)n(CC4CCCO4)c3nc12 (stereo not drawn) | x | x | x | 89 | 85
CC(C)n1cc(/C=C(\C#N)S(=O)(=O)c2ccccc2)c2ccccc21 | 86 | 34* | 92 | 89 | 96
COc1ccc(NC(=O)c2cccs2)cc1OC | 97 | 107 | 106 | 103 | 81
CCOc1ccc(CNc2ccc(N3CCCC3)cc2)cc1 | 90 | 1.8* | 84 | 4.5* | 6
Cc1ccc(C2CC(c3ccc(Cl)cc3)=NNC2=O)cc1 (stereo not drawn) | 123 | 100 | 104 | 97 | 90
COc1ccccc1-c1nnc2n1N=C(c1ccc(O)c(O)c1)CS2 | 51 | 21* | 38* | 20 | 15
CCCn1c(=O)c(C(=O)NNS(=O)(=O)c2ccc(Cl)cc2)c(O)c2ccccc21 | x | x | x | 94 | 97
SMILES | HUVEC prolif 384 | H69AR growth 86K | Lung fibro prol | bCat KO growth | HCT116 PTEN-null
COCCCN1C(=O)c2[nH]nc(-c3ccccc3O)c2C1c1cccc(Cl)c1 (stereo not drawn) | 80 | 2.9* | 65 | 20 | 25
N#C/C(=C\c1cccc(Oc2ccc(C(F)(F)F)cc2[N+](=O)[O-])c1)c1nc2ccccc2[nH]1 | x | x | x | 85 | 88
Cc1ccc(CN2CCC(c3nc4ccc(Cl)cc4[nH]3)CC2)cc1 | x | x | x | 18 | 17
Cc1ccc(N2C(=O)CC(n3nc(C)cc3C)C2=O)cc1 (stereo not drawn) | 99 | 102 | 103 | 87 | 94
CCOc1ccc2cc(C#N)c(SCC(=O)N3CCC(C)CC3)nc2c1 | 48 | 23* | 79 | 37 | 44
N#CCc1nc2c3c4c(sc3ncn2n1)CCCC4 | 16* | 93 | 95 | 93 | 95
